According to ChEMBL document CHEMBL1833943, “Synthesis and structure-activity relationships of varied ether linker analogues of the antitubercular drug (6S)-2-nitro-6-{[4-(trifluoromethoxy)benzyl]oxy}-6,7-dihydro-5h-imidazo[2,1-b][1,3]oxazine (PA-824)” (J Med Chem, 2011):
Values after ≈ are worked out from the molar mass of the structure shown.

Legend:
[1] = test system: Mycobacterium tuberculosis; assay: Antituberculosis activity against Mycobacterium tuberculosis H37Rv under anaerobic conditions by fluorescence based low-oxygen-recovery assay; format: functional
[2] = test system: Mycobacterium tuberculosis; assay: Antituberculosis activity against Mycobacterium tuberculosis H37Rv under aerobic conditions by microplate alamar blue assay; format: functional
[3] = Metabolic stability in CD1 mouse liver microsomes at 1 uM measured as compound remaining after 1 hr by LC/MS/MS analysis; format: ADME, Microsome; conditions: read-out: Stability
[4] = test system: Mycobacterium tuberculosis; assay: Antituberculosis activity against Mycobacterium tuberculosis H37Rv infected in BALB/c mouse acute infection model assessed as fold reduction in bacterial CFU in lungs at 100 mg/kg, po administered for 5 days a week for 3 weeks beginning on day 11 postinfection relative to PA-824; format: functional
In short: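 Mice with acute M. tb infection dosed orally at 100 mg/kg daily, 5 days each week, standard 3 week assay. Lung CFUs counted. Value is the fold CFU decrease for the compound divided by the fold CFU decrease for the internal reference standard run in the same experiment.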

[5] = Metabolic stability in human liver microsomes at 1 uM measured as compound remaining after 1 hr by LC/MS/MS analysis; format: ADME, Microsome; conditions: read-out: Stability
[6] = Aqueous solubility of the compound in water at pH 7 by HPLC analysis; format: physicochemical
In short: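 Solubility measured in water at pH 7 and 20 °C, quantified by HPLC.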

O=[N+]([O-])c1cn2c(n1)OC[C@@H](OCC#Cc1ccc(-c3ccc(C(F)(F)F)nc3)cc1)C2
MIC [1]: 1.2 µM (≈ 0.533 µg/mL)
MIC [2]: 0.15 µM (≈ 0.0667 µg/mL)
remaining at 1 h, 1 µM [3]: 90%
fold change (FC) [4]: 0.01
remaining at 1 h, 1 µM [5]: 82%

O=[N+]([O-])c1cn2c(n1)OC[C@@H](OCCOc1ccc(-c3ccc(OC(F)(F)F)cc3)cc1)C2
MIC [1]: 1.6 µM (≈ 0.745 µg/mL)
MIC [2]: 0.055 µM (≈ 0.0256 µg/mL)
remaining at 1 h, 1 µM [3]: 70%
fold change (FC) [4]: 1.4
solubility [6]: 0.68 µg/mL (≈ 1.46 µM)
remaining at 1 h, 1 µM [5]: 90%

O=[N+]([O-])c1cn2c(n1)OC[C@@H](OCCCC#Cc1ccc(C(F)(F)F)cn1)C2
MIC [1]: 3.5 µM (≈ 1.39 µg/mL)
MIC [2]: 0.19 µM (≈ 0.0753 µg/mL)
solubility [6]: 28 µg/mL (≈ 70.6 µM)

CC(O[C@@H]1COc2nc([N+](=O)[O-])cn2C1)c1ccc(OC(F)(F)F)cc1 (mixture of isomers)
MIC [1]: 7.7 µM
MIC [2]: 0.6 µM
remaining at 1 h, 1 µM [3]: 75%
remaining at 1 h, 1 µM [5]: 73%

O=[N+]([O-])c1cn2c(n1)OC[C@@H](OCc1ccc(C(F)(F)F)cn1)C2
MIC [1]: 22 µM (≈ 7.57 µg/mL)
MIC [2]: 1.5 µM (≈ 0.516 µg/mL)
solubility [6]: 188 µg/mL (≈ 546 µM)

O=[N+]([O-])c1cn2c(n1)OC[C@@H](OCCOc1ccc(C(F)(F)F)cn1)C2
MIC [1]: 26 µM (≈ 9.73 µg/mL)
MIC [2]: 0.38 µM (≈ 0.142 µg/mL)
solubility [6]: 42 µg/mL (≈ 112 µM)

O=[N+]([O-])c1cn2c(n1)OC[C@@H](OCCOc1ccc(OCc3ccccc3)cc1)C2
MIC [1]: 5.5 µM (≈ 2.26 µg/mL)
MIC [2]: 0.085 µM (≈ 0.035 µg/mL)
solubility [6]: 1.7 µg/mL (≈ 4.13 µM)

O=[N+]([O-])c1cn2c(n1)OC[C@@H](OC/C=C/c1ccc(-c3ccc(OC(F)(F)F)cc3)cc1)C2
MIC [1]: > 128 µM
remaining at 1 h, 1 µM [3]: 95%
fold change (FC) [4]: 2
solubility [6]: 0.5 µg/mL (≈ 1.08 µM)
remaining at 1 h, 1 µM [5]: 100%

O=[N+]([O-])c1cn2c(n1)OC[C@@H](OC/C=C/c1ccc(C(F)(F)F)nc1)C2
MIC [1]: 21 µM (≈ 7.78 µg/mL)
MIC [2]: 0.15 µM (≈ 0.0555 µg/mL)
solubility [6]: 45 µg/mL (≈ 122 µM)

O=[N+]([O-])c1cn2c(n1)OC[C@@H](OCc1ccc(OCc3ccccc3)cc1)C2
MIC [1]: 1.3 µM (≈ 0.496 µg/mL)
MIC [2]: 0.025 µM (≈ 0.00953 µg/mL)
remaining at 1 h, 1 µM [3]: 44%
solubility [6]: 0.76 µg/mL (≈ 1.99 µM)
remaining at 1 h, 1 µM [5]: 59%

O=[N+]([O-])c1cn2c(n1)OC[C@@H](OC/C=C/c1ccc(OC(F)(F)F)cc1)C2
MIC [1]: 4.3 µM (≈ 1.66 µg/mL)
MIC [2]: 0.05 µM (≈ 0.0193 µg/mL)
remaining at 1 h, 1 µM [3]: 71%
solubility [6]: 1.5 µg/mL (≈ 3.89 µM)
remaining at 1 h, 1 µM [5]: 99%

O=[N+]([O-])c1cn2c(n1)OC[C@@H](OCCCc1ccc(-c3ccc(C(F)(F)F)cc3)cc1)C2
MIC [1]: > 128 µM
MIC [2]: 0.043 µM (≈ 0.0192 µg/mL)
remaining at 1 h, 1 µM [3]: 81%
fold change (FC) [4]: 0.05
remaining at 1 h, 1 µM [5]: 73%

O=[N+]([O-])c1cn2c(n1)OC[C@@H](OCCCc1ccc(OCc3ccccc3)cc1)C2
MIC [1]: 3.7 µM (≈ 1.51 µg/mL)
MIC [2]: 0.5 µM (≈ 0.205 µg/mL)
solubility [6]: 3.8 µg/mL (≈ 9.28 µM)

O=[N+]([O-])c1cn2c(n1)OC[C@@H](Oc1ncc(-c3ccc(OC(F)(F)F)cc3)cn1)C2
MIC [1]: 5.2 µM (≈ 2.2 µg/mL)
MIC [2]: 0.22 µM (≈ 0.0931 µg/mL)
remaining at 1 h, 1 µM [3]: 95%
solubility [6]: 1.7 µg/mL (≈ 4.02 µM)
remaining at 1 h, 1 µM [5]: 88%

O=[N+]([O-])c1cn2c(n1)OC[C@@H](OCCOc1ccc(C(F)(F)F)nc1)C2
MIC [1]: 59 µM (≈ 22.1 µg/mL)
MIC [2]: 0.79 µM (≈ 0.296 µg/mL)
solubility [6]: 58 µg/mL (≈ 155 µM)

O=[N+]([O-])c1cn2c(n1)OC[C@@H](OCCCc1ccc(OC(F)(F)F)cc1)C2
MIC [1]: 3.2 µM (≈ 1.24 µg/mL)
MIC [2]: 0.22 µM (≈ 0.0852 µg/mL)
solubility [6]: 11 µg/mL (≈ 28.4 µM)

O=[N+]([O-])c1cn2c(n1)OC[C@@H](OCC#Cc1ccc(C(F)(F)F)nc1)C2
MIC [1]: 8.9 µM (≈ 3.28 µg/mL)
MIC [2]: 0.18 µM (≈ 0.0663 µg/mL)
solubility [6]: 11 µg/mL (≈ 29.9 µM)

O=[N+]([O-])c1cn2c(n1)OC[C@@H](OCCOc1ncc(-c3ccc(OC(F)(F)F)cc3)cn1)C2
MIC [1]: 2.1 µM (≈ 0.981 µg/mL)
MIC [2]: 0.13 µM (≈ 0.0608 µg/mL)
solubility [6]: 21 µg/mL (≈ 44.9 µM)

O=[N+]([O-])c1cn2c(n1)OC[C@@H](Oc1cccc(-c3ccc(OC(F)(F)F)cc3)n1)C2
MIC [1]: 3.3 µM (≈ 1.39 µg/mL)
MIC [2]: 0.24 µM (≈ 0.101 µg/mL)
solubility [6]: 0.12 µg/mL (≈ 0.284 µM)

O=[N+]([O-])c1cn2c(n1)OC[C@@H](OC/C=C/c1ccc(C(F)(F)F)cn1)C2
MIC [1]: 3.8 µM (≈ 1.41 µg/mL)
MIC [2]: 0.043 µM (≈ 0.0159 µg/mL)
solubility [6]: 29 µg/mL (≈ 78.3 µM)

O=[N+]([O-])c1cn2c(n1)OC[C@@H](OCc1ccc(C(F)(F)F)nc1)C2
MIC [1]: 50 µM (≈ 17.2 µg/mL)
MIC [2]: 3 µM (≈ 1.03 µg/mL)
solubility [6]: 68 µg/mL (≈ 198 µM)
